Data set [1] has as its system Cortical neurone. Description: Anti-excitotoxic activity in Sprague-Dawley rat cortical neurons assessed as reduction of NMDA-evoked neuronal injury at 10 uM incubated for 30 mins prior to NMDA induction and maintained during NMDA induction for 15 mins measured after 9 hrs. The format is functional. In outline:
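Rat cortical neurons exposed to NMDA for 15 min, then incubated 9 h. Compound or MK801 (10 µM) added 30 min before and kept during NMDA. Injury scored as % inhibition of LDH release, given as median with interquartile range; N = 9–18.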

A short description of data set [2]: Cytotoxicity against Sprague-Dawley rat cortical neurons assessed as cell viability at 10 uM by LDH assay. To be noted: cortical neurone.
Data set [3] deals with Cortical neurone. Description: Anti-ischemic activity in Sprague-Dawley rat cortical neurons assessed as reduction of oxygen-glucose deprivation/reoxygenation-induced neuronal injury at 10 uM incubated for 30 mins prior to induction of oxygen-glucose deprivation and maintained during entire period of oxygen-glucose deprivation/reoxygenation measured after 9 hrs by LDH assay. Format: functional. The gist of the method:
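Rat cortical neurons given 90 min oxygen-glucose deprivation, then 9 h reoxygenation. Compound, MK801 or trolox (10 µM or indicated concentrations) applied 30 min before OGD and kept through OGD/R. Neuronal injury read by LDH assay; mean ± SEM, N = 24.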

The nature of data set [4]: Antioxidant activity assessed as AAPH-induced free radical scavenging activity at 25 uM preincubated for 30 mins followed by AAPH induction measured every 5 mins for 9 hrs by ORAC assay relative to vehicle-treated control. The format is functional. The gist of the method:
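ORAC: area under the fluorescence decay curve (netAUC) expressed as fold change relative to vehicle control. Mean ± SEM, N = 12; trolox included as reference.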

The subject of data set [5] is Radical scavenging activity. As to the kind of experiment: Antioxidant activity assessed as inhibition of DPPH-induced free radical generation at 80 uM after 30 mins relative to control. The format is functional. The gist of the method: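 DPPH scavenging given as % inhibition of DPPH absorbance, with values derived from a standard dose–response curve of vitamin C (0–500 µM). Mean ± SEM, N = 9.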
For orientation: The DPPH test is a chemical assay of radical scavenging.

The subject of data set [6] is Cortical neurone. Description: Anti-excitotoxic activity in Sprague-Dawley rat cortical neurons assessed as inhibition of NMDA-induced intracellular calcium uptake at 10 uM incubated for 30 mins prior to NMDA induction measured after 50 secs by fluo-3 AM staining-based […] microscopic analysis. Format: functional, cell-based. In outline:
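Cultured rat cortical neurons loaded with Fluo-3 AM for 30 min with or without 10 µM compound, then exposed to NMDA. Intracellular free Ca2+ read 50 s after NMDA as fold change in integrated fluorescence density of Ca2+-bound Fluo-3 over basal. Median, interquartile range and min–max reported; N = 4–5; compared with NMDA-treated group.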
(In general: Calcium assays in cells follow changes in intracellular calcium, usually with a dye or a luminescent sensor.)

In data set [7] the test system is Cortical neurone. As to the kind of experiment: Anti-ischemic activity in Sprague-Dawley rat cortical neurons assessed as reduction of oxygen-glucose deprivation-induced intracellular oxidative stress at 10 uM incubated for 30 mins prior to induction of oxygen-glucose deprivation and maintained during entire period of oxygen-glucose deprivation/reoxygenation measured after 1 hr by H2DCFDA staining-based […] microscopic analysis. The format is functional, cell-based. The gist of the method: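 Neurons pretreated 30 min before 90 min OGD, with treatment kept through reoxygenation. H2DCFDA loaded 1 h after reoxygenation; intracellular oxidative stress read as rise in fluorescence intensity 2 h later by imaging.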

Data set [8] has as its system Radical scavenging activity. As to the kind of experiment: Antioxidant activity assessed as inhibition of DPPH-induced free radical generation at 1 to 500 uM after 30 mins relative to control. The format is functional.

Activity calls are given as the source filed them. The rule behind the calls is not given here.

For the compound `C[C@]12N[C@H](Cc3ccccc31)c1ccccc12` [DIZOCILPINE], the outcome in the data set with Cortical neurone [1] and with Cortical neurone [3] was Active. Also, in data set [2], the Activity entry was “Non-toxic”.

Take `Cc1c(C)c2c(c(C)c1O)CCC(C)(C(=O)O)O2` (stereo not given): the fold change (FC) in data set [4] was determined as 3.11.

Regarding `CC1(C)[C@@H]2C[C@H]1C(/C=C/c1ccc(O)c(Br)c1)=CC2=O`, the Activity result in data set [2] is reported as “Non-toxic”. The fold change (FC) in data set [4] is 11.6. The inhibition (as a rule, how much of the control response was suppressed) in data set [5] was determined as 29.4%.

Regarding `CC1(C)[C@@H]2C[C@H]1C(/C=C/c1ccc(-n3cccc3)cc1)=CC2=O`, the Activity result in data set [2] was “Non-toxic”. Further, in data set [4], the fold change (FC) is 6.81. Also, the inhibition result in data set [5] was “inactive”.

For the compound `CC1(C)[C@@H]2C[C@H]1C(/C=C/c1ccccn1)=CC2=O`, in the data set on Cortical neurone [1], the outcome was Active. For the same compound, the Activity entry in data set [2] is “Non-toxic”. For the same compound, the fold change (FC) in data set [4] is 1.63. Also, in data set [5], the inhibition result was “inactive”.

`CC1(C)[C@@H]2C[C@H]1C(/C=C/c1ccc(-c3ccccc3)cc1)=CC2=O`: in data set [2], the Activity entry is on record as “Non-toxic”. For the same compound, the fold change (FC) in data set [4] turned out to be 1.85. In addition, in data set [5], the inhibition entry is “inactive”.

Turning to `CC1(C)[C@@H]2C[C@H]1C(/C=C/c1ccccc1O)=CC2=O`, in data set [2], the Activity result was “Non-toxic”. Besides, the fold change (FC) in data set [4] turned out to be 6.84. For the same compound, in data set [5], the inhibition was determined as 4.64%.

Consider `COc1cc(/C=C/C2=CC(=O)[C@H]3C[C@@H]2C3(C)C)cc(O)c1O` [SP-8356], for which the inhibition result in the data set with Cortical neurone [6] is “Active”. For the same compound, the result in the data set with Cortical neurone [1], in the data set with Cortical neurone [7] and in the data set on Cortical neurone [3] was Active. Besides, the Activity result in data set [2] was “Non-toxic”. In addition, the fold change (FC) in data set [4] came to 6.86. Moreover, in data set [5], the inhibition is 83.6%.

For `CC1(C)[C@@H]2C[C@H]1C(/C=C/c1ccc(O)cc1)=CC2=O`, the result in the data set on Cortical neurone [1] and with Cortical neurone [3] was Active. Moreover, the Activity entry in data set [2] was “Non-toxic”. Besides, the outcome with Cortical neurone [7] was inactive. For the same compound, the fold change (FC) in data set [4] amounted to 10.7. Further, the inhibition in data set [5] was 19.1%.

With `COc1cc(O)ccc1/C=C/C1=CC(=O)[C@H]2C[C@@H]1C2(C)C`, the Activity entry in data set [2] is “Non-toxic”. The fold change (FC) in data set [4] was determined as 7.37. Further, the inhibition in data set [5] turned out to be 38.1%.

Regarding `CC1(C)[C@@H]2C[C@H]1C(/C=C/c1cccc(O)c1)=CC2=O`, the Activity result in data set [2] is “Non-toxic”. Also, the fold change (FC) in data set [4] turned out to be 5.11. In addition, the inhibition result in data set [5] is “inactive”.

Turning to `CC1(C)[C@@H]2C[C@H]1C(/C=C/c1ccc(F)cc1)=CC2=O`, the Activity result in data set [2] is “Non-toxic”. In data set [4], the fold change (FC) was determined as 1.81. Also, the inhibition result in data set [5] was “inactive”.

As to `CC1(C)[C@@H]2C[C@H]1C(/C=C/c1ccncc1)=CC2=O`, in data set [2], the Activity entry is on record as “Non-toxic”. Also, in data set [4], the fold change (FC) was determined as 1.56. In data set [5], the inhibition entry is “inactive”.

As to `CC1(C)[C@@H]2C[C@H]1C(/C=C/c1ccc(O)c(O)c1)=CC2=O`, the result in the data set with Cortical neurone [1], in the data set with Cortical neurone [7] and in the data set on Cortical neurone [3] was Active. In data set [2], the Activity entry is “Non-toxic”. Moreover, the fold change (FC) in data set [4] came out at 9.09. In data set [5], the inhibition was 91.6%.

On to `COc1ccc(/C=C/C2=CC(=O)[C@H]3C[C@@H]2C3(C)C)c(O)c1`, for which, in the data set with Cortical neurone [1], the result was Active. The Activity result in data set [2] was “Non-toxic”. For the same compound, in data set [4], the fold change (FC) turned out to be 9.48. Further, in data set [5], the inhibition stood at 51.2%.

Consider `COc1ccc(/C=C/C2=CC(=O)[C@H]3C[C@@H]2C3(C)C)cc1OC`, for which, in data set [2], the Activity result is listed as “Non-toxic”. Besides, the fold change (FC) in data set [4] amounted to 2.73. Further, the inhibition entry in data set [5] was “inactive”.

As for `COc1cc(/C=C/C2=CC(=O)[C@H]3C[C@@H]2C3(C)C)cc(OC)c1`, the Activity entry in data set [2] is “Non-toxic”. Besides, the fold change (FC) in data set [4] is 3.14. Further, the inhibition entry in data set [5] was “inactive”.

`CC1(C)[C@@H]2C[C@H]1C(/C=C/c1cccnc1)=CC2=O`: the Activity result in data set [2] is “Non-toxic”. The fold change (FC) in data set [4] was 1.59. For the same compound, the inhibition result in data set [5] is “inactive”.

For `COc1cc(O)cc(OC)c1/C=C/C1=CC(=O)[C@H]2C[C@@H]1C2(C)C`, the Activity entry in data set [2] was “Non-toxic”. Moreover, the fold change (FC) in data set [4] is 11.5. In data set [5], the inhibition is 55.8%.

With `CC1=CC(=O)[C@H]2C[C@@H]1C2(C)C` [LEVOVERBENONE], the Activity result in data set [2] is “Non-toxic”. In data set [4], the fold change (FC) was determined as 1.19. Further, the inhibition entry in data set [5] was “inactive”.

Consider `COc1ccc(OC)c(/C=C/C2=CC(=O)[C@H]3C[C@@H]2C3(C)C)c1`, for which, in data set [2], the Activity entry was “Non-toxic”. The fold change (FC) in data set [4] worked out at 2.25. In addition, the inhibition entry in data set [5] is “inactive”.

Consider `CC1(C)[C@@H]2C[C@H]1C(/C=C/c1ccccc1)=CC2=O`, for which the Activity entry in data set [2] is on record as “Non-toxic”. Moreover, in data set [4], the fold change (FC) is 1.92. Also, the inhibition result in data set [5] is “inactive”.

On to `O=C1O[C@H]([C@@H](O)CO)C(O)=C1O`, for which, in data set [8], the inhibition amounted to 74%.

On to `COc1ccc(/C=C/C2=CC(=O)[C@H]3C[C@@H]2C3(C)C)cc1`, for which, in data set [2], the Activity entry was “Non-toxic”. For the same compound, the fold change (FC) in data set [4] turned out to be 2.64. In addition, in data set [5], the inhibition entry is “inactive”.

Source of the values: ChEMBL document CHEMBL2424605, “Discovery of novel (1S)-(-)-verbenone derivatives with anti-oxidant and anti-ischemic effects” (Bioorg Med Chem Lett, 2013).
